Values after ≈ are worked out from the molar mass of the structure shown.
Tests used:
Type in all cases: functional
[1] = tested on: Streptococcus pneumoniae; assay: Antimicrobial activity against Streptococcus pneumoniae R6 transformed with Streptococcus pneumoniae 3191 pbp2x, pbp2b, murM and Streptococcus pneumoniae 72521 pbp1a genes by broth microdilution method
Outline: (§1)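 Reference broth microdilution MIC per CLSI guidelines, testing ceftaroline, penicillin, ceftriaxone and cefotaxime against susceptible laboratory strain R6 and R6 transformants. The transformants carry pbp and/or murM genes with β-lactam-resistance mutations, or genomic DNA, from donors 3191 (Hungarian clone) and 72521 (French isolate). MICs are in μg/ml.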

[2] = tested on: Streptococcus pneumoniae; assay: Antimicrobial activity against Streptococcus pneumoniae R6 by broth microdilution method; outline: as §1
[3] = tested on: Streptococcus pneumoniae; assay: Antimicrobial activity against Streptococcus pneumoniae R6 transformed with Streptococcus pneumoniae 3191 pbp2x and pbp2b genes by broth microdilution method; outline: as §1
[4] = tested on: Streptococcus pneumoniae; assay: Antimicrobial activity against Streptococcus pneumoniae 72521 by broth microdilution method
[5] = tested on: Streptococcus pneumoniae; assay: Antimicrobial activity against Streptococcus pneumoniae R6 transformed with Streptococcus pneumoniae 72521 pbp2x and pbp2b genes by broth microdilution method; outline: as §1
[6] = tested on: Streptococcus pneumoniae; assay: Antimicrobial activity against Streptococcus pneumoniae R6 transformed with Streptococcus pneumoniae 3191 pbp2x, pbp2b, pbp1a genes by broth microdilution method; outline: as §1
[7] = tested on: Streptococcus pneumoniae; assay: Antimicrobial activity against Streptococcus pneumoniae R6 transformed with Streptococcus pneumoniae 3191 pbp2x and Streptococcus pneumoniae 72521 pbp2b genes by broth microdilution method; outline: as §1
[8] = tested on: Streptococcus pneumoniae; assay: Antimicrobial activity against Streptococcus pneumoniae R6 transformed with Streptococcus pneumoniae 3191 pbp2x and pbp1a genes by broth microdilution method; outline: as §1
[9] = tested on: Streptococcus pneumoniae; assay: Antimicrobial activity against Streptococcus pneumoniae R6 transformed with Streptococcus pneumoniae 72521 pbp2x, pbp2b and Streptococcus pneumoniae 3191 pbp1a genes by broth microdilution method; outline: as §1
[10] = tested on: Streptococcus pneumoniae; assay: Antimicrobial activity against Streptococcus pneumoniae R6 transformed with Streptococcus pneumoniae 72521 genomic DNA, pbp2x, pbp1a and pbp2b genes by broth microdilution method; outline: as §1
[11] = tested on: Streptococcus pneumoniae; assay: Antimicrobial activity against Streptococcus pneumoniae R6 transformed with Streptococcus pneumoniae 3191 pbp2x gene by broth microdilution method; outline: as §1
[12] = tested on: Streptococcus pneumoniae; assay: Antimicrobial activity against Streptococcus pneumoniae 3191 by broth microdilution method
[13] = tested on: Streptococcus pneumoniae; assay: Antimicrobial activity against Streptococcus pneumoniae by broth microdilution method
[14] = tested on: Streptococcus pneumoniae; assay: Antimicrobial activity against Streptococcus pneumoniae R6 transformed with Streptococcus pneumoniae 72521 pbp2x, pbp1a, pbp2b and Streptococcus pneumoniae 3191 murM genes by broth microdilution method; outline: as §1
[15] = tested on: Streptococcus pneumoniae; assay: Antimicrobial activity against Streptococcus pneumoniae R6 transformed with Streptococcus pneumoniae 72521 pbp2x, pbp1a and pbp2b genes by broth microdilution method; outline: as §1
[16] = tested on: Streptococcus pneumoniae; assay: Antimicrobial activity against Streptococcus pneumoniae R6 transformed with Streptococcus pneumoniae 72521 genomic DNA, pbp2x, pbp1a, pbp2b and Streptococcus pneumoniae 3191 pbp1a genes by broth microdilution method; outline: as §1
[17] = tested on: Streptococcus pneumoniae; assay: Antimicrobial activity against Streptococcus pneumoniae R6 transformed with Streptococcus pneumoniae 72521 pbp2x, pbp1a, pbp2b genes and Streptococcus pneumoniae 3191 genomic DNA by broth microdilution method; outline: as §1
[18] = tested on: Streptococcus pneumoniae; assay: Antimicrobial activity against Streptococcus pneumoniae R6 transformed with Streptococcus pneumoniae 72521 murM, pbp2x, pbp2b and Streptococcus pneumoniae 3191 pbp1a genes by broth microdilution method; outline: as §1
[19] = tested on: Streptococcus pneumoniae; assay: Antimicrobial activity against Streptococcus pneumoniae R6 transformed with Streptococcus pneumoniae 3191 pbp2x, pbp2b, pbp1a and Streptococcus pneumoniae 72521 murM genes by broth microdilution method; outline: as §1
[20] = tested on: Streptococcus pneumoniae; assay: Antimicrobial activity against Streptococcus pneumoniae R6 transformed with Streptococcus pneumoniae 3191 pbp2b, pbp1a and murM genes by broth microdilution method; outline: as §1
[21] = tested on: Streptococcus pneumoniae; assay: Antimicrobial activity against Streptococcus pneumoniae R6 transformed with Streptococcus pneumoniae 72521 pbp2x gene by broth microdilution method; outline: as §1

Structure (SMILES)	MIC [1]	MIC [2]	MIC [3]	MIC [4]	MIC [5]	MIC [6]	MIC [7]	MIC [8]	MIC [9]	MIC [10]	MIC [11]	MIC [12]	MIC50 [13]	MIC90 [13]	MIC [14]	MIC [15]	MIC [16]	MIC [17]	MIC [18]	MIC [19]	other results
CC1(C)S[C@@H]2[C@H](NC(=O)[C@H](N)c3ccc(O)cc3)C(=O)N2[C@H]1C(=O)O [AMOXICILLIN]	1.5 µg/mL (≈ 4.1 µM)	≤ 0.015 µg/mL	0.19 µg/mL (≈ 0.52 µM)	8 µg/mL (≈ 21.9 µM)	0.094 µg/mL (≈ 0.257 µM)	4 µg/mL (≈ 10.9 µM)	0.19 µg/mL (≈ 0.52 µM)	0.032 µg/mL (≈ 0.0876 µM)	0.75 µg/mL (≈ 2.05 µM)	1 µg/mL (≈ 2.74 µM)	0.047 µg/mL (≈ 0.129 µM)	8 µg/mL (≈ 21.9 µM)	8 µg/mL (≈ 21.9 µM)	> 8 µg/mL	1 µg/mL (≈ 2.74 µM)	0.5 µg/mL (≈ 1.37 µM)	1.5 µg/mL (≈ 4.1 µM)	1 µg/mL (≈ 2.74 µM)	3 µg/mL (≈ 8.21 µM)	4 µg/mL (≈ 10.9 µM)	MIC [20]: 0.023 µg/mL (≈ 0.0629 µM)
CO/N=C(\C(=O)N[C@@H]1C(=O)N2C(C(=O)O)=C(COC(C)=O)CS[C@H]12)c1csc(N)n1 [CEFOTAXIME]	2 µg/mL (≈ 4.39 µM)	0.03 µg/mL (≈ 0.0659 µM)	0.5 µg/mL (≈ 1.1 µM)	2 µg/mL (≈ 4.39 µM)	0.5 µg/mL (≈ 1.1 µM)	16 µg/mL (≈ 35.1 µM)	1 µg/mL (≈ 2.2 µM)	0.06 µg/mL (≈ 0.132 µM)	2 µg/mL (≈ 4.39 µM)	2 µg/mL (≈ 4.39 µM)	0.03 µg/mL (≈ 0.0659 µM)	4 µg/mL (≈ 8.78 µM)	8 µg/mL (≈ 17.6 µM)	8 µg/mL (≈ 17.6 µM)	2 µg/mL (≈ 4.39 µM)	2 µg/mL (≈ 4.39 µM)	4 µg/mL (≈ 8.78 µM)	2 µg/mL (≈ 4.39 µM)	4 µg/mL (≈ 8.78 µM)	16 µg/mL (≈ 35.1 µM)	MIC [20]: 0.03 µg/mL (≈ 0.0659 µM); MIC [21]: 0.06 µg/mL (≈ 0.132 µM)
CC1(C)S[C@@H]2[C@H](NC(=O)Cc3ccccc3)C(=O)N2[C@H]1C(=O)O [PENICILLIN G]	8 µg/mL (≈ 23.9 µM)	0.015 µg/mL (≈ 0.0449 µM)	1 µg/mL (≈ 2.99 µM)	4 µg/mL (≈ 12 µM)	0.5 µg/mL (≈ 1.5 µM)	4 µg/mL (≈ 12 µM)	2 µg/mL (≈ 5.98 µM)	2 µg/mL (≈ 5.98 µM)	1 µg/mL (≈ 2.99 µM)	1 µg/mL (≈ 2.99 µM)	2 µg/mL (≈ 5.98 µM)	16 µg/mL (≈ 47.8 µM)	8 µg/mL (≈ 23.9 µM)	8 µg/mL (≈ 23.9 µM)	1 µg/mL (≈ 2.99 µM)	0.5 µg/mL (≈ 1.5 µM)	2 µg/mL (≈ 5.98 µM)	8 µg/mL (≈ 23.9 µM)	2 µg/mL (≈ 5.98 µM)	8 µg/mL (≈ 23.9 µM)	MIC [20]: 0.03 µg/mL (≈ 0.0897 µM); MIC [21]: 0.5 µg/mL (≈ 1.5 µM)
CO/N=C(\C(=O)N[C@@H]1C(=O)N2C(C(=O)O)=C(CSc3nc(=O)c(O)nn3C)CS[C@H]12)c1csc(N)n1 [CEFTRIAXONE]	4 µg/mL (≈ 7.21 µM)	0.03 µg/mL (≈ 0.0541 µM)	1 µg/mL (≈ 1.8 µM)	4 µg/mL (≈ 7.21 µM)	1 µg/mL (≈ 1.8 µM)	4 µg/mL (≈ 7.21 µM)	2 µg/mL (≈ 3.61 µM)	2 µg/mL (≈ 3.61 µM)	2 µg/mL (≈ 3.61 µM)	0.5 µg/mL (≈ 0.902 µM)	2 µg/mL (≈ 3.61 µM)	8 µg/mL (≈ 14.4 µM)	8 µg/mL (≈ 14.4 µM)	8 µg/mL (≈ 14.4 µM)	1 µg/mL (≈ 1.8 µM)	0.5 µg/mL (≈ 0.902 µM)	2 µg/mL (≈ 3.61 µM)	2 µg/mL (≈ 3.61 µM)	4 µg/mL (≈ 7.21 µM)	8 µg/mL (≈ 14.4 µM)	MIC [20]: 0.06 µg/mL (≈ 0.108 µM); MIC [21]: 0.5 µg/mL (≈ 0.902 µM)
C[C@@H](O)[C@H]1C(=O)N2C(C(=O)O)=C(S[C@@H]3CN[C@H](C(=O)N(C)C)C3)[C@H](C)[C@H]12 [MEROPENEM]													1 µg/mL (≈ 2.61 µM)	2 µg/mL (≈ 5.22 µM)							

Source: ChEMBL document CHEMBL1629597, “In vitro evaluation of the antimicrobial activity of ceftaroline against cephalosporin-resistant isolates of Streptococcus pneumoniae” (2009)
